Measured values taken from ChEMBL document CHEMBL4049390, “Combination of amino acid/dipeptide with ligustrazine-betulinic acid as antitumor agents” (Eur J Med Chem, 2017).

What was measured:
BGC-823 = experiment: Antiproliferative activity against human BGC823 cells after 72 hrs by MTT assay; type: functional, cell-based; conditions: BGC-823, 72 h
How it was run: (§1)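 MTT assay. Log-phase cells were seeded at 3×10^3 cells/well and left overnight, then exposed to serial dilutions of compound (DMSO solutions) for 72 h in RPMI 1640 with 10% heat-inactivated FBS at 37 °C, 5% CO2. MTT (5 mg/mL, 20 µL) was added for 4 h at 37 °C and the formazan dissolved in DMSO. A490 was read. % inhibition = (1 − sample OD/control OD)×100; IC50 is the 50% growth-inhibition concentration. Triplicates, n = 3 independent experiments.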

HeLa = experiment: Antiproliferative activity against human HeLa cells after 72 hrs by MTT assay; type: functional, cell-based; how it was run: as §1
MDCK = experiment: Antiproliferative activity against MDCK cells after 72 hrs by MTT assay; type: cell-based; conditions: Canis lupus familiaris; how it was run: as §1
HepG2 = experiment: Antiproliferative activity against human HepG2 cells after 72 hrs by MTT assay; type: functional, cell-based; conditions: HepG2, 72 h; how it was run: as §1
HT-29 = experiment: Antiproliferative activity against human HT-29 cells after 72 hrs by MTT assay; type: functional, cell-based; conditions: HT-29, 72 h; how it was run: as §1
A549 = experiment: Antiproliferative activity against human A549 cells after 72 hrs by MTT assay; type: functional, cell-based; conditions: A549, 72 h; how it was run: as §1

Compound | IC50 (BGC-823) | IC50 (HeLa) | IC50 (HepG2) | IC50 (HT-29) | IC50 (A549) | IC50 (MDCK)
C=C(C)[C@@H]1CC[C@]2(C(=O)OCc3nc(C)c(C)nc3C)CC[C@]3(C)[C@H](CC[C@@H]4[C@@]5(C)CC[C@H](OC(=O)CNC)C(C)(C)[C@@H]5CC[C@]43C)[C@@H]12 | 3.97 µM | 3.96 µM | 4.5 µM | 1.1 µM | 3.05 µM | 9.08 µM
C=C(C)[C@@H]1CC[C@]2(C(=O)OCc3nc(C)c(C)nc3C)CC[C@]3(C)[C@H](CC[C@@H]4[C@@]5(C)CC[C@H](OC(=O)[C@@H](N)Cc6ccccc6)C(C)(C)[C@@H]5CC[C@]43C)[C@@H]12 | > 20 µM | > 40 µM | > 40 µM | > 20 µM | > 40 µM | > 40 µM
C=C(C)[C@@H]1CC[C@]2(C(=O)OCc3nc(C)c(C)nc3C)CC[C@]3(C)[C@H](CC[C@@H]4[C@@]5(C)CC[C@H](OC(=O)[C@@H]6CCCN6)C(C)(C)[C@@H]5CC[C@]43C)[C@@H]12 | 3.47 µM | 6.33 µM | 4.54 µM | 2.73 µM | 3.36 µM | 10.2 µM
C=C(C)[C@@H]1CC[C@]2(C(=O)OCc3nc(C)c(C)nc3C)CC[C@]3(C)[C@H](CC[C@@H]4[C@@]5(C)CC[C@H](OC(=O)[C@@H]6CCC(=O)N6)C(C)(C)[C@@H]5CC[C@]43C)[C@@H]12 | 4.7 µM | 6.59 µM | 5.86 µM | 3.78 µM | 4.11 µM | 9.24 µM
C=C(C)[C@@H]1CC[C@]2(C(=O)OCc3nc(C)c(C)nc3C)CC[C@]3(C)[C@H](CC[C@@H]4[C@@]5(C)CC[C@H](OC(=O)CNC(=O)[C@H](C)N)C(C)(C)[C@@H]5CC[C@]43C)[C@@H]12 | 4.99 µM | 3.19 µM | 2.27 µM | 3.67 µM | 3.25 µM | 16.2 µM
C=C(C)[C@@H]1CC[C@]2(C(=O)OCc3nc(C)c(C)nc3C)CC[C@]3(C)[C@H](CC[C@@H]4[C@@]5(C)CC[C@H](OC(=O)[C@@H](N)Cc6c[nH]c7ccccc67)C(C)(C)[C@@H]5CC[C@]43C)[C@@H]12 | > 20 µM | > 20 µM | > 40 µM | 7.41 µM | > 20 µM | > 40 µM
C=C(C)[C@@H]1CC[C@]2(C(=O)OCc3nc(C)c(C)nc3C)CC[C@]3(C)[C@H](CC[C@@H]4[C@@]5(C)CC[C@H](OC(=O)CN(C)C(=O)CN)C(C)(C)[C@@H]5CC[C@]43C)[C@@H]12 | 3.43 µM | 2.62 µM | 4.94 µM | 3.31 µM | 2.96 µM | 8.08 µM
C=C(C)[C@@H]1CC[C@]2(C(=O)OCc3nc(C)c(C)nc3C)CC[C@]3(C)[C@H](CC[C@@H]4[C@@]5(C)CC[C@H](OC(=O)CN(C)C(=O)[C@@H]6CCCN6)C(C)(C)[C@@H]5CC[C@]43C)[C@@H]12 | 1.83 µM | 3.02 µM | 3.75 µM | 5.98 µM | 3.91 µM | 11.3 µM
C=C(C)[C@@H]1CC[C@]2(C(=O)OCc3nc(C)c(C)nc3C)CC[C@]3(C)[C@H](CC[C@@H]4[C@@]5(C)CC[C@H](OC(=O)CNC(=O)CN)C(C)(C)[C@@H]5CC[C@]43C)[C@@H]12 | 2.88 µM | 2.4 µM | 4 µM | 3.19 µM | 1.95 µM | 7.45 µM
C=C(C)[C@@H]1CC[C@]2(C(=O)OCc3nc(C)c(C)nc3C)CC[C@]3(C)[C@H](CC[C@@H]4[C@@]5(C)CC[C@H](OC(=O)CN(C)C(=O)[C@H](C)N)C(C)(C)[C@@H]5CC[C@]43C)[C@@H]12 | 4.38 µM | 4.55 µM | 4.27 µM | 3.86 µM | 5.18 µM | 14.6 µM
C=C(C)[C@@H]1CC[C@]2(C(=O)OCc3nc(C)c(C)nc3C)CC[C@]3(C)[C@H](CC[C@@H]4[C@@]5(C)CC[C@H](OC(=O)CNC(=O)CNC)C(C)(C)[C@@H]5CC[C@]43C)[C@@H]12 | 2.07 µM | 7.38 µM | 5.27 µM | 3.37 µM | 3.02 µM | 20.6 µM
C=C(C)[C@@H]1CC[C@]2(C(=O)OCc3nc(C)c(C)nc3C)CC[C@]3(C)[C@H](CC[C@@H]4[C@@]5(C)CC[C@H](OC(=O)CN(C)C(=O)CNC)C(C)(C)[C@@H]5CC[C@]43C)[C@@H]12 | 4.1 µM | 5.08 µM | 3.94 µM | 8.32 µM | 4.83 µM | 10.9 µM
C=C(C)[C@@H]1CC[C@]2(C(=O)OCc3nc(C)c(C)nc3C)CC[C@]3(C)[C@H](CC[C@@H]4[C@@]5(C)CC[C@H](O)C(C)(C)[C@@H]5CC[C@]43C)[C@@H]12 | 6.87 µM | 8 µM | 5.7 µM | 7.41 µM | 3.56 µM | 18.2 µM
C=C(C)[C@@H]1CC[C@]2(C(=O)OCc3nc(C)c(C)nc3C)CC[C@]3(C)[C@H](CC[C@@H]4[C@@]5(C)CC[C@H](OC(=O)CNC(=O)[C@@H]6CCCN6)C(C)(C)[C@@H]5CC[C@]43C)[C@@H]12 | 0.84 µM | 2.2 µM | 3.48 µM | 4.11 µM | 2.98 µM | 6.63 µM

Now from value to compound, other results behind:

IC50 (BGC-823) | IC50 (HeLa) | IC50 (HepG2) | IC50 (HT-29) | IC50 (A549) | Compound | IC50 (MDCK)
6.16 µM | 6.62 µM | > 20 µM | 7.74 µM | 6.33 µM | C=C(C)[C@@H]1CC[C@]2(C(=O)OCc3nc(C)c(C)nc3C)CC[C@]3(C)[C@H](CC[C@@H]4[C@@]5(C)CC[C@H](OC(=O)[C@H](C)N)C(C)(C)[C@@H]5CC[C@]43C)[C@@H]12 | > 40 µM
2.51 µM | 4.49 µM | 1.93 µM | 4.18 µM | 2.54 µM | C=C(C)[C@@H]1CC[C@]2(C(=O)OCc3nc(C)c(C)nc3C)CC[C@]3(C)[C@H](CC[C@@H]4[C@@]5(C)CC[C@H](OC(=O)[C@H](C)NC(=O)[C@H](C)N)C(C)(C)[C@@H]5CC[C@]43C)[C@@H]12 | 10.2 µM
7.14 µM | 8.63 µM | 5.91 µM | > 20 µM | 6.9 µM | C=C(C)[C@@H]1CC[C@]2(C(=O)OCc3nc(C)c(C)nc3C)CC[C@]3(C)[C@H](CC[C@@H]4[C@@]5(C)CC[C@H](OC(=O)[C@@H](N)C(C)C)C(C)(C)[C@@H]5CC[C@]43C)[C@@H]12 | > 40 µM
6.21 µM | 2.74 µM | 4.03 µM | 4.35 µM | 4.39 µM | C=C(C)[C@@H]1CC[C@]2(C(=O)OCc3nc(C)c(C)nc3C)CC[C@]3(C)[C@H](CC[C@@H]4[C@@]5(C)CC[C@H](OC(=O)[C@@H](N)CO)C(C)(C)[C@@H]5CC[C@]43C)[C@@H]12 | 8.56 µM
> 20 µM | > 20 µM | > 20 µM | > 20 µM | > 20 µM | C=C(C)[C@@H]1CC[C@]2(C(=O)OCc3nc(C)c(C)nc3C)CC[C@]3(C)[C@H](CC[C@@H]4[C@@]5(C)CC[C@H](OC(=O)[C@H](N)CC(=O)O)C(C)(C)[C@@H]5CC[C@]43C)[C@@H]12 | > 40 µM
7.05 µM | 8.39 µM | 3.64 µM | 6.66 µM | 4.18 µM | C=C(C)[C@@H]1CC[C@]2(C(=O)OCc3nc(C)c(C)nc3C)CC[C@]3(C)[C@H](CC[C@@H]4[C@@]5(C)CC[C@H](OC(=O)[C@@H](N)[C@@H](C)O)C(C)(C)[C@@H]5CC[C@]43C)[C@@H]12 | > 40 µM
> 20 µM | > 20 µM | 12.7 µM | 15.9 µM | 14.5 µM | C=C(C)[C@@H]1CC[C@]2(C(=O)OCc3nc(C)c(C)nc3C)CC[C@]3(C)[C@H](CC[C@@H]4[C@@]5(C)CC[C@H](OC(=O)[C@@H](N)[C@@H](C)CC)C(C)(C)[C@@H]5CC[C@]43C)[C@@H]12 | > 40 µM
> 20 µM | > 20 µM | > 40 µM | > 20 µM | > 20 µM | C=C(C)[C@@H]1CC[C@]2(C(=O)OCc3nc(C)c(C)nc3C)CC[C@]3(C)[C@H](CC[C@@H]4[C@@]5(C)CC[C@H](OC(=O)[C@@H](N)CC(C)C)C(C)(C)[C@@H]5CC[C@]43C)[C@@H]12 | > 40 µM
3.87 µM | 4.24 µM | 6.77 µM | 3.97 µM | 3.62 µM | C=C(C)[C@@H]1CC[C@]2(C(=O)OCc3nc(C)c(C)nc3C)CC[C@]3(C)[C@H](CC[C@@H]4[C@@]5(C)CC[C@H](OC(=O)CN)C(C)(C)[C@@H]5CC[C@]43C)[C@@H]12 | 5.82 µM
